# In the library only some 1.5% were active in any assay of this set; here they are far more common.
# Platelet DG rel: platelet dense granule release activity; 0.22% of 300,000 active; human platelet-rich plasma, SFLLRN dense granule ATP release, luminescence; inhibition, %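 (compounds screened at 7.5 µM in platelet-rich plasma)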;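 active means mean replicate score, as percent of positive control, at or above 50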
# Myeloid diff 2: compounds promoting myeloid differentiation; AID 624256; calls only at 10 µM; ER-HoxA9 myeloid progenitors, lysozyme-GFP differentiation, flow cytometry; 1% of 360,000 active;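 active means normalized GFP-positive differentiation at or above the plate's own cutoff, the solvent-only control mean plus 3 SD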;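 further: cells exposed to compound for four days before flow analysis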
# VLA-4 inh: inhibition in a human VLA-4 binding assay | 0.2% of 330,000 active | P13612 | AID 2557 | inhibition, % (about 7 µM as worked out from the volumes in the protocol) | VLA-4 expressing cells, ligand binding flow cytometry; in the data active means inhibition above about 50%
# SENP1 FRET inh: SENP1 (human) catalytic domain inhibition; recombinant SENP1 catalytic domain, CyPet-SUMO1-YPet FRET cleavage; inhibition, % at 10 µM; 0.21% of 360,000 active; AID 624204;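 active means inhibition at least 30% at 10 µM, raw YFP signal under a set limit, fluorescence ratio 0.5 to 1.5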;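 further: 0% = enzyme with DMSO and 100% = no enzyme wells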
#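 Test system: human SENP1 catalytic domain; medium: Tris pH 8 buffer plus EDTA, NaCl, BME, BSA, NP40, catalase; incubation: 50 min reaction at room temperature; technique: FRET, CFP and YFP emission; controls: no-enzyme low control and enzyme-plus-DMSO high control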
# Myeloid diff CP1: compounds promoting myeloid differentiation; shares compounds with Myeloid diff 2; ER-HoxA9 myeloid progenitors, GFP/Mac1 double-positive flow; calls only; 2% of 2,300 active; AID 651706;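 active means share of green or green-and-red cells above 9 and 9% in run 1 or 4 and 3% in run 2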
# GFP autofluor: compound fluorescence in myeloid differentiation counter-screen. shares compounds with Myeloid diff 2. 7.4% of 2,300 active. ER-HoxA9 myeloid progenitors, no estrogen, GFP autofluorescence flow cytometry; vehicle wells 0%, positive control 100%. AID 651707. fluorescence response, % (concentration not given with the values);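 active means over 5% cells positive for green fluorescent reporter, or over 2% positive for both it and APC stain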;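 further: range taken on the double positive population between DMSO and positive control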
# The depositor's hits bear a star; i = inactive; · = no result given; + = active, no number.
SMILES,Platelet DG rel,Myeloid diff 2,VLA-4 inh,SENP1 FRET inh,Myeloid diff CP1,GFP autofluor
CCN(CC)C(=O)CN1C(=O)C(=O)c2ccccc21,0,i,-6,-1,i,1
N#CC(C#N)=c1ccc2c(c1)N1C(c3ccccc3)=CC(c3ccccc3)C3CCCCC31N=2 (stereo not given),10,+,6,3,i,0
Cn1c(-c2cccs2)[n+](C)c2ccccc21,-8,i,13,1,i,0
CCN(CC(=O)NCc1ccc(F)cc1)C(=O)c1ccc(COc2ccccc2)cc1,-7,i,19,2,·,·
Cc1n[nH]c(=O)c2c(NC(=O)CSc3nnc(C4CC4)n3C)oc(C)c12,-3,i,-4,-2,·,·
COCCN(C(=S)Nc1c(C)cccc1C)C(C)c1ccco1 (stereo not given),18,i,-5,2,·,·
COC(=O)CCCCCN1C(=O)NC(c2ccccc2)C(C(=O)OCc2ccccc2)=C1C (stereo not given),-5,i,·,0,i,1
C=CCSc1nnc(NC(=O)CCN2C(=O)C3CC=CCC3C2=O)s1 (stereo not given),·,i,-2,2,·,·
Cc1ccc(S(=O)(=O)Nc2ccc(S(=O)(=O)Nc3ncccn3)cc2)cc1,0,i,-3,1,i,0
O=C(Nc1cccc2cccnc12)c1ccc(Br)cc1Br,10,i,11,0,·,·
CCNC(=S)N(CCc1c(C)[nH]c2ccccc12)Cc1cc(OC)c(OC)c(OC)c1,-20,i,0,-1,i,0
C#CC[N+](CC)(CC)CC#Cc1cccc(Cl)c1,-1,+,-5,3,i,1
Cc1cccc2cc3c(N)c(C#N)sc3nc12,0,i,8,-23,·,·
CCOC(=O)c1c(C)[nH]c(C(=O)N/N=C\c2ccccc2Cl)c1C,-17,i,20,2,i,0
CCSc1nc2sc3c(c2c(=O)n1-c1ccccc1)CCN(C(C)C)C3,-3,+,-1,-26,i,5
Nc1ccc(NC(=O)c2cccc(C(=O)Nc3ccc(N)cc3Cl)c2)c(Cl)c1,5,i,-16,1,·,·
Cc1ccsc1CN(C)CC(=O)NCC(=O)Nc1ccc(F)c(F)c1F,·,+,8,-1,i,4
COc1cccc(N2CCN(S(=O)(=O)c3ccc4ccccc4c3)CC2)c1,·,i,·,-1,i,0
COc1cccc(/C=N/Nc2nc(C)cc(=O)[nH]2)c1OC,5,·,-11,2,·,·
O=C1c2cccnc2C(Nc2ccccc2)N1Cc1ccco1 (stereo not given),-7,i,22,-1,i,0
CN(C)CCCn1c(N)c(C#N)c2nc3ccccc3nc21,1,i,-3,-37,i,0
Cc1ccc(S(=O)(=O)N2C[C@H]3C(=O)C[C@@H](c4ccccc4)N(S(=O)(=O)c4ccc(Br)cc4)[C@H]3C[C@H]2c2ccccc2)cc1,·,+,·,4,i,4
CC(C)CC(=O)NC(NC(=S)Nc1ccccc1)C(Cl)(Cl)Cl (stereo not given),-8,i,2,4,i,0
c1ccc(Cn2nnc3c(N4CCCCCC4)ncnc32)cc1,28,i,-9,2,·,·
CN1C(c2ccccc2)=NO[C@]1(C)c1ccccc1,-14,i,-5,1,·,·
SMILES,Platelet DG rel,Myeloid diff 2,VLA-4 inh,SENP1 FRET inh,Myeloid diff CP1,GFP autofluor
Cc1cc(S(=O)(=O)N(Cc2ccccc2F)C2CC2)ccc1-n1cnnn1,0,i,22,0,i,0
CCN(CC(=O)Nc1c(F)cccc1F)C(=O)c1cc(C)nc2ccccc12,-4,i,0,-2,·,·
COc1cc2ncc(C(=O)c3ccccc3)c(N3CCN(Cc4ccccc4)CC3)c2cc1OC,10,i,-6,-12,·,·
COc1ccc2c(c1)C(CC(C)=O)N(c1ccc(-c3cccs3)cc1)C(c1ccsc1)=C2 (stereo not given),·,+,·,-33,i,0
CCc1nc(C)cn1S(=O)(=O)c1ccc2c(c1)OCCO2,·,i,·,4,·,·
O=C(O)CN1C(=O)/C(=C/c2ccc(SCc3ccccc3)o2)SC1=S,·,i,·,-15,i,0
CC1Cc2ccccc2N1C(=O)c1ccnc(C(C)(C)C)c1 (stereo not given),2,+,1,-3,i,0
